# Results pooled from the literature.
# Each line is one published result; the experiments were not run side by side.
# JAK2: Tyrosine-protein kinase JAK2 (JAK2, Homo sapiens, UniProt O60674)
# JAK2 JH1: Tyrosine-protein kinase JAK2, JH1 (JAK2, Homo sapiens, UniProt O60674)
SMILES,target,test,conditions,quantity,value
C#Cc1n[nH]c2c(-c3cn(C(C)c4ccccn4)c(=O)[nH]c3=O)cc(F)cc12 (stereo not drawn),JAK2,"enzyme activity, inhibitor",1 µM,inhibition,-4.2%
CC(C)(C)c1cc(C=C(C#N)C#N)cc(Br)c1O,JAK2,"enzyme activity, inhibitor",0.5 µM,remaining activity,107%
Cn1cc(-c2cc(F)cc(N3CCn4c(cc5c4CCCC5)C3=O)c2CO)cc(Nc2ccc(N3CCN(C4COC4)CC3)cn2)c1=O,JAK2,"enzyme activity, inhibitor",0.1 µM,inhibition,8%
Cn1cncc1[C@](O)(COc1ccc(C#N)cc1-c1ccc(OC(F)(F)F)cc1)c1ccc(C#N)cc1,JAK2 JH1,"cell-free assay, competition with immobilised ligand",1 µM,remaining binding,91%
Cn1cc(-c2cccc(N3CCc4c(sc5c4CC(C)(C)C5)C3=O)c2CO)cc(Nc2ccncn2)c1=O,JAK2,"enzyme activity, inhibitor",1 µM,inhibition,-5%
Nc1ncc(-c2nc(N3CCOCC3)nc(N3CCOCC3)n2)c(C(F)F)n1,JAK2 JH1,"binding, competition with immobilised ligand",10 µM,remaining binding,65%
O=c1[nH]c2ccccc2n1C1CCN(Cc2ccc(-c3[nH]c4cc5ncnc5cc4nc3-c3ccccc3)cc2)CC1,JAK2,cell-free assay,0.5 µM,remaining signal,104%
COc1ncccc1-c1cnn2ccc(N3CCN(C(=O)OC(C)C)CC3)nc12,JAK2,"binding, competition with immobilised ligand",1 µM,remaining binding,89%
N#CC1(c2ccccn2)CCN(Cc2cc(C(=O)O)c(=O)n3ccccc23)CC1,JAK2 JH1,"cell-free assay, competition with immobilised ligand",1 µM,remaining binding,96%
